Sampled rows, rich in hits. Any-hit rate of the full collection: about 3.1%.
SENP6 block – inhibitors of human SENP6 protease | Recombinant SENP6 catalytic domain, aminoluciferin luminescence | inhibition, % at 10 µM | 330,000 tested, 1.8% active;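 active = inhibition above about 50% at the single tested dose, limit read from the data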;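 note: plate controls were DMSO wells with enzyme for no effect and DMSO wells lacking enzyme for full effect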
SENP7 inh – SENP7 protease inhibition; Q9BQF6; recombinant SENP7, Z-RLRGG-aminoluciferin luminescence, 40 min; inhibition, % at 5 µM; 330,000 tested, 1.5% active; AID 434973;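 active = inhibition above about 50% at the single test dose, limit read from the data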;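 note: plate controls were DMSO with enzyme for no effect and no enzyme buffer wells for full effect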
Target sequence (Q9BQF6 706-1050 limits assumed): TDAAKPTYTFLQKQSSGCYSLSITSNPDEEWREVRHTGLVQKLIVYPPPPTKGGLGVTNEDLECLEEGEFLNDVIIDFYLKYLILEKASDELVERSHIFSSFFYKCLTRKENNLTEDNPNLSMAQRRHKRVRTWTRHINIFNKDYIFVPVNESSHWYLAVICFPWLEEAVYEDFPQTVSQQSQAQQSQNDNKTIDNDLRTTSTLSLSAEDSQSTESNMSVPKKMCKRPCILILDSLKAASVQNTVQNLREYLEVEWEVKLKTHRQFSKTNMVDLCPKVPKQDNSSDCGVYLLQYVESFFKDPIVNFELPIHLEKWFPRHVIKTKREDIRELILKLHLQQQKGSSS
SENP8 block-1 – inhibitors of human SENP8 protease. 330,000 tested, 1.2% active. Q96LD8. purified SENP8, Z-RLRGG-aminoluciferin cleavage, luminescence. AID 2540. inhibition, % at 10 µM; in the data active = inhibition above about 50%
UBC13 inh – inhibitors of human UBC13 polyubiquitin chain formation; 330,000 tested, 0.47% active; P61088; inhibition, % at 20 µM; TR-FRET; in the data active = inhibition above about 45%, passing the limit was not always enough; inconclusive = no clear call, values can overlap the other calls
Target sequence (P61088 whole entry, looked up): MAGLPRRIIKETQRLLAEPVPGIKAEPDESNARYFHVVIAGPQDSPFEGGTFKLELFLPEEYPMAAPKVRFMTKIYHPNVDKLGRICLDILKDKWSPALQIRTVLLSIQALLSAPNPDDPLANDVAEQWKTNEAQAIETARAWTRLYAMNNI
Apaf1 inhib – inhibitors of human Apaf-1 apoptosome | O14727 | reconstituted apoptosome caspase-3 activity, DEVD-Rh110 fluorescence | inhibition, % at 20 µM | 330,000 tested, 0.71% active | AID 489030; active = inhibition of at least 40% at 20 µM;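 note: plate controls were DMSO wells for no effect and DEVD-CHO caspase inhibitor wells for full effect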
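Medium: Hepes buffer, pH 7.5 / System: biochemical Apaf-1 apoptosome reconstitution / Measured by: Rh110 fluorescence, excitation 480 nm, emission 540 nm / Times: compound with Apaf-1, dATP, procaspase-3 30 min, then 50 min reaction, room temperature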
SENP8 block-2 – SENP8 (human) protease inhibition | inhibition, % at 20 µM | AID 602440 | recombinant SENP8, Nedd8 substrate fluorescence | 360,000 tested, 0.64% active | Q96LD8; in the data active = inhibition mostly above about 40%, no sharp cut-off; inactive = mostly below about 27%
SENP8 conf – confirmation of human SENP8 protease inhibitors. inhibition, % at 12.5 µM. 6,200 tested, 40% active. Recombinant SENP8, Z-RLRGG-aminoluciferin luminescence, 60 min. shares compounds with SENP7 inh. AID 488912;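 active = mean inhibition across replicates above about 50%, limit read from the data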
SENP6 confirm – confirmation of human SENP6 protease inhibitors. shares compounds with SENP7 inh. recombinant SENP6, Z-RLRGG-aminoluciferin luminescence. inhibition, % at 12.5 µM. 6,200 tested, 58% active. AID 488915
SENP7 conf – human SENP7 inhibition, confirmed; shares compounds with SENP7 inh; 6,200 tested, 69% active; inhibition, % at 12.5 µM; recombinant SENP7, Z-RLRGG-aminoluciferin luminescence, 40 min
Casp3 SENP sel – caspase-3 inhibition (SENP selectivity assay); shares compounds with SENP7 inh; purified caspase-3, Z-DEVD-aminoluciferin luminescence, 60 min; inhibition, % at 12.5 µM; 6,200 tested, 60% active;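 active = mean inhibition above about 50%, limit read from the data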;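 note: plate controls were enzyme with DMSO for no effect and wells without caspase-3 for full effect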
Target sequence (P42574 28-227 limits assumed): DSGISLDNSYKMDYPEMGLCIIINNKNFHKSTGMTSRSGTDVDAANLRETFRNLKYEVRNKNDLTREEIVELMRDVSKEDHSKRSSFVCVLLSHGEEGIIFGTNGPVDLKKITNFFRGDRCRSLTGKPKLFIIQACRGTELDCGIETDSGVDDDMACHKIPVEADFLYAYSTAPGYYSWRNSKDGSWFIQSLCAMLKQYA
SENP luc ctr – luminescence interference (SENP counter-screen); inhibition, % at 12.5 µM; Pre-incubated SENP8/Z-RLRGG-aminoluciferin, luciferase luminescence interference; 6,200 tested, 39% active; shares compounds with SENP7 inh;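 active = mean inhibition above about 50% when retested at one dose, limit read from the data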;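 note: plate controls were DMSO wells with completed reaction for no effect and substrate without enzyme for full effect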
Starred values were filed as active, the others as inactive; i = inactive; ? = inconclusive; . = no result given.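 Rule for the calls, unless noted: active = mean inhibition above about 50% in the one-dose retest (limit read from the data); inactive = the rest.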

SMILES | SENP6 block | SENP7 inh | SENP8 block-1 | UBC13 inh | Apaf1 inhib | SENP8 block-2 | SENP8 conf | SENP6 confirm | SENP7 conf | Casp3 SENP sel | SENP luc ctr
O=S1(=O)N[C@@H](Cc2ccccc2)COc2cc(N3CCC[C@H]3CO)ccc21 | . | . | . | . | . | -38 | . | . | . | . | .
CSc1ncccc1C(=O)OCc1ccccc1 | 54* | 18 | 26 | 5 | 8 | 21 | 9 | 19 | 60* | 32 | 32
O=C(O)c1cccc(NC(=O)c2cc(NC(=O)c3ccccc3)cc(NC(=O)c3ccccc3)c2)c1 | 90* | 10 | -2 | -16 | 20 | 0 | 15 | 8 | 0 | -5 | -5
CCOC(=O)c1cnc(SCCc2ccccc2)nc1N | 58* | 28 | 13 | -6 | 17 | -2 | 0 | 25 | 11 | 22 | 32
O=C(CCc1nnc(Cc2c[nH]c3ccccc23)o1)NCCC1CCCCO1 (stereo not drawn) | . | . | . | . | . | 4 | . | . | . | . | .
CCOC(=O)CC(S(=O)(=O)c1ccccc1)S(=O)(=O)c1ccccc1 | . | . | . | . | . | 20 | . | . | . | . | .
Cc1ccc2c(c1)COc1c3ccc(C(=O)N4CCCCC4)cc3nn1-2 | 84* | 80* | 81* | 1 | 12 | -33 | 45 | 87* | 96* | 86* | 18
CC(C)NC(=O)C1(C)CN(S(C)(=O)=O)CC(=O)N1Cc1ccc2c(c1)OCO2 (stereo not drawn) | . | . | . | . | . | 8 | . | . | . | . | .
NC(=O)CSc1nc(C2CC2)nc2sc3c(c12)CCCC3 | 75* | 68* | 74* | -15 | 14 | 11 | -18 | -4 | 11 | 5 | 16
COc1cc(SC)ccc1C(=O)Nc1ccc(Br)cn1 | 90* | 90* | 82* | 4 | 24 | 4 | 53* | 76* | 80* | 77* | 50*
CSc1nsc(/C=C/Nc2ccc(Cl)cc2)c1C#N | 55* | 7 | 23 | -19 | 13 | -220 | -11 | -5 | 2 | 2 | -2
CC1=C(C(=O)N2CCOCC2)CC(CC(=O)NCCCN(C)C)C(=O)N1Cc1ccc(F)cc1 (stereo not drawn) | . | . | . | . | . | 22 | . | . | . | . | .
C/C(=N\OCc1ccc(C#N)cc1)c1ccccc1 | 89* | 80* | 79* | -5 | 16 | 4 | 82* | 86* | 97* | 77* | 68*
CCCCNC(=O)c1nc(C2CCN(S(=O)(=O)c3ccc(Cl)cc3)CC2)oc1-c1ccccc1 | . | . | . | . | . | 15 | . | . | . | . | .
Cc1ccc(C(=O)Nc2ccc3nc(C)sc3c2)o1 | . | . | . | . | . | 10 | . | . | . | . | .
COc1cccc(NC(=O)/C=C/c2ccc([N+](=O)[O-])cc2)c1 | 75* | 38 | 51* | -12 | -3 | 11 | . | . | . | . | .
C[C@H](CO)N1C[C@H](C)[C@@H](CN(C)S(=O)(=O)c2cn(C)cn2)OCc2cn(nn2)CCCC1=O | . | . | . | . | . | 21 | . | . | . | . | .
CN(Cc1cccc(F)c1)C(=O)c1cccc(S(=O)(=O)N2CCN(Cc3ccccc3)CC2)c1 | -5 | -5 | 0 | 13 | 13 | 9 | . | . | . | . | .
CC1(C(=O)NCc2cccs2)Cc2c(-c3ccc4c(c3)OCO4)ccnc2O1 (stereo not drawn) | . | . | . | . | . | -60 | . | . | . | . | .
O=C(CC1CC1)Nc1ccc2c(c1)[C@H]1C[C@H](CC(=O)N3CCc4ccccc4C3)O[C@@H](CO)[C@H]1O2 | . | . | . | . | . | -11 | . | . | . | . | .
O=c1cc(-c2ccccc2)oc2cc(O)cc(O)c12 | 35 | 23 | 43 | 10 | 4 | 15 | . | . | . | . | .
COc1ccc(C(=O)NCCNc2nc3cc(C)cc(C)c3cc2C#N)nc1 | . | . | . | . | . | -398 | . | . | . | . | .
CN1N=C(/C=C/c2ccccc2)CCC1=O | 69* | 73* | 61* | -9 | 8 | 5 | 60* | 63* | 92* | 89* | 68*
CC(=O)N1CCN(C(C(=O)Nc2c(C)cccc2C)c2cccc(F)c2)CC1 (stereo not drawn) | . | . | . | . | . | 13 | . | . | . | . | .
COc1ccc(C(=O)Nc2cccc(NC(C)=O)c2)cc1 | . | . | . | . | . | 2 | . | . | . | . | .
SMILES | SENP6 block | SENP7 inh | SENP8 block-1 | UBC13 inh | Apaf1 inhib | SENP8 block-2 | SENP8 conf | SENP6 confirm | SENP7 conf | Casp3 SENP sel | SENP luc ctr
Cc1cc(C)cc(C(=O)NC(=S)Nc2ccc3c(c2)OCCO3)c1 | 84* | 42 | 48 | -10 | 9 | 16 | -16 | -12 | -9 | -4 | -4
O=c1oc(/C=C/c2ccccc2)nc2sc3c(c12)CCC3 | 65* | 5 | 21 | -1 | 11 | 22 | -20 | -20 | -4 | 17 | -5
O=C(Nc1nnc(CSCc2ccccc2F)s1)c1cccc([N+](=O)[O-])c1 | 56* | 4 | 25 | -1 | 2 | -19 | 10 | 6 | 2 | 7 | 1
CCc1ccc(-c2ccc(C(=O)O)cc2)nc1 | 20 | 65* | 49 | -10 | -1 | 22 | 76* | 74* | 94* | 91* | 75*
Oc1ccc(-c2nc3ccccc3s2)c(O)c1 | 97* | 86* | 88* | 33 | 0 | -419 | 95* | 94* | 101* | 75* | 78*
CC(=O)Nc1ccc(NC(=O)Nc2ccccc2)cc1 | 13 | 17 | -2 | -3 | -1 | 14 | . | . | . | . | .
CC(=O)c1sc(NC(=O)c2ccc(Cl)cc2)nc1C | 0 | 72* | 37 | -4 | -4 | -27 | 17 | 18 | 7 | 25 | 9
COc1ccccc1C(=O)NCCC(=O)Nc1nc2ccccc2[nH]1 | -6 | -6 | -7 | -3 | 1 | -6 | . | . | . | . | .
C=C[C@]1(C)C=C2C(=O)[C@@]3(O)OC(=O)[C@@]4(CCCC(C)(C)[C@H]34)[C@@]2(O)CC1 | . | . | . | . | . | 28 | . | . | . | . | .
CCc1cc(C(=O)NNC(=S)NCc2ccccc2)cs1 | 1 | 4 | 4 | 4 | -14 | 17 | . | . | . | . | .
Cn1c2ccccc2c(=O)c2cc(C#Cc3ccccn3)ccc21 | 88* | 82* | 83* | 0 | 29 | -465 | 19 | 31 | 20 | 50 | 8
NC(=O)c1c(NC(=O)c2cc3ccccc3o2)sc2c1CCC2 | 60* | 38 | 25 | 8 | 6 | -438 | 14 | 17 | 67* | 36 | 18
COc1cc(/C=C2/SC(=S)N(Cc3ccccc3)C2=O)ccc1O | 49 | 4 | 0 | -64 | -6 | 29 | . | . | . | . | .
COc1ccc(/C=C/CN2CCC(C(=O)NC(c3ccc(F)cc3)c3ccc4ccccc4n3)CC2)cc1 (stereo not drawn) | . | . | . | . | . | 7 | . | . | . | . | .
Cc1nc2ccc([N+](=O)[O-])cc2[nH]1 | -13 | 3 | 1 | 1 | 2 | -6 | . | . | . | . | .
